Active and inactive are the calls of the source.

The species named for one data set is Homo sapiens. Nature of the data set: Selectivity ratio of IC50 for human HDAC1 to IC50 for human HDAC6. The method in brief:
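HDAC1 and HDAC6 IC50s are each the mean of two experiments.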

Data set [1] concerns the target T1, Protein deacetylase HDAC6 (Homo sapiens, UniProt Q9UBN7).
T1 sequence (Q9UBN7 whole entry): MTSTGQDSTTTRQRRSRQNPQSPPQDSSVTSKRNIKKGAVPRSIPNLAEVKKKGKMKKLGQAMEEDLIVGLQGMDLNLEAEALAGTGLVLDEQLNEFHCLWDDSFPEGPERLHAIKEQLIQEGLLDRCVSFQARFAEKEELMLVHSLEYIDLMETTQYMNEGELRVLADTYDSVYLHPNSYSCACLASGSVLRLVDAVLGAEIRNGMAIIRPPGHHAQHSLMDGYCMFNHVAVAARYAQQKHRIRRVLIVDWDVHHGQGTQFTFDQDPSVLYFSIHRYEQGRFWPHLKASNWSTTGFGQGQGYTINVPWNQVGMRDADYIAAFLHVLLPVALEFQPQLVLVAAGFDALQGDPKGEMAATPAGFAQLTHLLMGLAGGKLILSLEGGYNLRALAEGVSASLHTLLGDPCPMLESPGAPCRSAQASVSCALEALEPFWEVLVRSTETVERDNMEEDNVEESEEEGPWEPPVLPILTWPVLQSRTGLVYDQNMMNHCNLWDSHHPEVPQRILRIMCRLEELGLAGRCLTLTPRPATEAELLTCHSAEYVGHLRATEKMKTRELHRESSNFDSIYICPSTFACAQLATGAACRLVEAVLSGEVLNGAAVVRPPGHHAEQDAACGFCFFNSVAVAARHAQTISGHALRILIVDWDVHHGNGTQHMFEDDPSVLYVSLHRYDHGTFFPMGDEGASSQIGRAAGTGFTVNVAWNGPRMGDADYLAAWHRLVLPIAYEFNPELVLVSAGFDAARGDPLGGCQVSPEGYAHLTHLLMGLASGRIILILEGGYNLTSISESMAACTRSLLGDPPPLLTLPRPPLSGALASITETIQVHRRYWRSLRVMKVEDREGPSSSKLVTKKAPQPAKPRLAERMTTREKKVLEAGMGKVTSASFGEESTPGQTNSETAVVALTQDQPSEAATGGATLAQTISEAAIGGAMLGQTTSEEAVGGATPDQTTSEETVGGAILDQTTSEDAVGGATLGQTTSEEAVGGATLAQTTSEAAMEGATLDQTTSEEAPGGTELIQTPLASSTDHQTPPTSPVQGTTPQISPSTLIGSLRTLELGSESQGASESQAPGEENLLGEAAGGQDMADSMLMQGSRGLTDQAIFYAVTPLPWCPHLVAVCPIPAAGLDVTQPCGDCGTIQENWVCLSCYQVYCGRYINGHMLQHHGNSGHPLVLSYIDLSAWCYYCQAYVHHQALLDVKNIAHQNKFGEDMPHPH
The data set is described as follows: Inhibition of human HDAC6 using RHKKAc as substrate by fluorescence assay.

Data set [2] has as its target T2, Histone deacetylase 1 (Homo sapiens, UniProt Q13547). The data set is described as follows: Inhibition of human HDAC1 using RHKKAc as substrate by fluorescence assay.
Data set [3] is described as follows: Metabolic stability in mouse liver microsomes assessed as parent compound remaining at 60 mins in presence of NADPH. Conditions: read-out: Stability. The format is ADME, microsome. The method in brief:
(§1)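 Incubated in pooled liver microsomes (human or mouse as per line) with NADPH cofactor; all tests run in duplicate.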

A short description of data set [4]: Metabolic stability in human liver microsomes assessed as parent compound remaining at 60 mins in presence of NADPH. Format: ADME, microsome. Conditions: read-out: Stability. The method in brief:
as §1
A general note: Liver microsomes are a subcellular fraction often used to study metabolism.

Data set [5] in a line: Half life in human liver microsomes in presence of NADPH. Format: ADME, microsome. The method in brief:
as §1

A short description of data set [6]: Half life in mouse liver microsomes in presence of NADPH. Format: ADME, microsome. The method in brief:
as §1

Data set [7] has as its system Liver. The data set is described as follows: Prodrug conversion in human liver microsomes assessed as N-[5-(5,6-Dichloro-1H-indol-1-yl)pentyl]-2-mercaptoacetamide formation measured over 60 mins. The format is ADME, microsome. The method in brief: (§2)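 Disulfide prodrug incubated with pooled human or mouse liver microsomes, with the released free mercaptoacetamide measured over time. Percent released is taken as the measured thiol concentration divided by twice the initial prodrug concentration.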

Data set [8] relates to Liver. Nature of the data set: Prodrug conversion in mouse liver microsomes assessed as N-[5-(5,6-Dichloro-1H-indol-1-yl)pentyl]-2-mercaptoacetamide formation measured over 60 mins. Format: ADME, microsome. The method in brief:
as §2

Data set [9] deals with T3, Protein deacetylase HDAC6 (Homo sapiens) (UniProt Q9UBN7).
T3 sequence (whole entry): T1 sequence (Q9UBN7 whole entry)
Nature of the data set: Inhibition of HDAC6 in HEK293 cells assessed as induction of tubulin acetylation after 24 hrs by Western blot method. The format is cell-based. The method in brief: (§3)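 HEK293 cells are treated with compound, and acetylated tubulin and histone H3 are detected by Western blot with GAPDH as loading control. Each blot carries a tubastatin 10 µM positive control and a DMSO or medium negative control.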

For data set [10], the target named is T2, Histone deacetylase 1. The data set is described as follows: Inhibition of HDAC1 in HEK293 cells assessed as increase in histone H3 acetylation at 5 uM after 24 hrs by Western blot method. The format is cell-based. The method in brief:
as §3
Background: Immunoblotting shows a protein as a band on a membrane.

The subject of data set [11] is Liver. Nature of the data set: Prodrug conversion in mouse liver microsomes assessed as N-[4-[(5,7-Dichloroquinolin-8-yl)amino]butyl]-2-mercaptoacetamide formation measured over 60 mins. The conditions noted are these: 1 h. Format: ADME, microsome. The method in brief:
as §2

A further data set concerns Mus musculus. Nature of the data set: In vivo inhibition of HDAC6 in C57Bl/6J mouse assessed as increase in tubulin acetylation in cerebral cortex at 20 mg/kg, ip first dose administered in evening followed by second dose in next day morning measured 6 hrs post last dose by Western blot method relative to vehicle-treated control. Format: functional. On the set-up: scale not given: the % may be the effect or the level left. The method in brief: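 Mice (n=3) are dosed 20 mg/kg IP at 18:00, then dosed again at 20 mg/kg at 10:00 the next morning, and killed 6 h later. Cortex is taken for Western blot of acetyl-tubulin with GAPDH as loading control. Densitometric acetyl-tubulin/GAPDH ratio is expressed as % of vehicle-treated mice; significance is set at p<0.05.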

The test system of data set [12] is Liver. Nature of the data set: Prodrug conversion in human liver microsomes assessed as N-[4-[(5,7-Dichloroquinolin-8-yl)amino]butyl]-2-mercaptoacetamide formation measured over 60 mins. The format is ADME, microsome. The conditions noted are these: 1 h. The method in brief: as §2

T2 sequence (Q13547 whole entry): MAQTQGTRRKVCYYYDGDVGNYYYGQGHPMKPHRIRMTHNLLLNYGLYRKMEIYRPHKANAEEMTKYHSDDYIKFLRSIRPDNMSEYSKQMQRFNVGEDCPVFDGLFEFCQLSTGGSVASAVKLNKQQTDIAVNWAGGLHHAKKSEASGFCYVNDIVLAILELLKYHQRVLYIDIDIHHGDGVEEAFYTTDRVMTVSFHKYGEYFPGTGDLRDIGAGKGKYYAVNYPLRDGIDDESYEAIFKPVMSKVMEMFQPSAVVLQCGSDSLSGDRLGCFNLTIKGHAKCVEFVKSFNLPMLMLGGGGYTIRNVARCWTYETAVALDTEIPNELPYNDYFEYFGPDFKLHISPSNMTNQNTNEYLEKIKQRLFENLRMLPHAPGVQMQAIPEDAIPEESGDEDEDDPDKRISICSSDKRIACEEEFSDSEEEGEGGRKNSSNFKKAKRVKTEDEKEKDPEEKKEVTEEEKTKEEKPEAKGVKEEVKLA

In the case of `O=C(CS)NCCCCCCn1cc(Cl)c2cc(Cl)c(Cl)cc21`, in the data set listed under Homo sapiens, the Ratio IC50 is over 124. Further, the values for the IC50 (in data set [1]; against Histone deacetylase 1 [2]) were 241 nM and over 30000 nM, respectively.

As for `O=C(CS)NCCCCCNc1c(Cl)cc(Cl)c2cccnc12`, the figures for the remaining at 1 h in [3] and in [4] were 39.6% and 32.1%, respectively. Also, in the data set filed under Homo sapiens, the Ratio IC50 was 444. Also, the results for the half-life in data set [5] and in [6] were 42.5 min and 51 min, respectively. Besides, the 50% inhibitory concentration (IC50) – broadly, the point on the concentration scale where inhibition reaches its midpoint – in [1] stood at 14.8 nM; against Histone deacetylase 1 [2], 6570 nM.

`CC(C)C(=O)SCC(=O)NCCCCCn1ccc2cc(Cl)c(Cl)cc21`: the Drug metabolism result in the data set on Liver [7] and in the data set with Liver [8] was “Metabolite_Detected” each time. Moreover, the remaining at 1 h in data set [3] and in [4] was under 1% in each case. In addition, the half-life in data set [5] and in [6] was under 1 min in each case. In addition, the inhibition entry in [9] was “Dose-dependent effect”.

`CC(C)c1cn(CCCCCCNC(=O)CS)c2cc(Cl)c(Cl)cc12`: the remaining at 1 h came to 44.3% in data set [3] and 33.3% in data set [4]. The Ratio IC50 in the data set filed under Homo sapiens is 18. For the same molecule, the half-life (as a rule, the time needed for the level to fall by half in the phase considered) in data set [5] stood at 48.8 min; in [6], 70 min. For the same molecule, the IC50 stood at 1570 nM in [1] and 28700 nM against Histone deacetylase 1 [2].

For the molecule `O=C(CS)NCCCCNc1c(Cl)cc(Cl)c2cccnc12`, the remaining at 1 h in data set [3] turned out to be 61.7%; in data set [4], 22.3%. In addition, the half-life in data set [5] is 32.2 min; in data set [6], 91.2 min. The IC50 in data set [1] is 2.79 nM; against Histone deacetylase 1 [2], 6880 nM.

Turning to `O=C(CS)NCCCCCCn1ccc2cc(Cl)c(Cl)cc21`, the Ratio IC50 in the data set filed under Homo sapiens is over 470. The IC50 in data set [1] was 63.9 nM; on Histone deacetylase 1 [2], over 30000 nM.

The molecule `O=C(CS)NCC(S)CCCn1ccc2cc(Cl)c(Cl)cc21` (stereo unspecified) showed an IC50 in [1] of 534 nM.

As for `O=C(CSSCC(=O)NCCCCNc1c(Cl)cc(Cl)c2cccnc12)NCCCCNc1c(Cl)cc(Cl)c2cccnc12`, the remaining at 1 h worked out at 18.2% in [3] and 8.5% in data set [4]. Further, the inhibition result at Histone deacetylase 1 [10] was “Active”. In addition, the half-life in data set [5] is 20.7 min; in [6], 25.9 min. The inhibition result in data set [9] was “Dose-dependent effect”. Also, the Drug metabolism result with Liver [11] and with Liver [12] was “Metabolite_Detected” throughout. Besides, the Activity in the data set on Mus musculus is 30%.

Take `O=C(CS)NCCCCCCn1ccc2cc(F)c(Cl)cc21`: in the data set listed under Homo sapiens, the Ratio IC50 was found to be 450. Besides, the IC50 came to 65.1 nM in data set [1] and 29300 nM against Histone deacetylase 1 [2].

`O=C(CS)NCCCCCOc1c(Cl)cc(Cl)c2cccnc12`: in the data set listed under Homo sapiens, the Ratio IC50 is over 901. In addition, the figures for the IC50 (in [1]; against Histone deacetylase 1 [2]) were 33.3 nM and over 30000 nM, respectively.

As to `O=C(CSSCC(=O)NCCCCCn1ccc2cc(Cl)c(Cl)cc21)NCCCCCn1ccc2cc(Cl)c(Cl)cc21`, the Drug metabolism entry in the data set with Liver [7] and in the data set with Liver [8] was “Metabolite_Detected” throughout. Further, the results for the remaining at 1 h in data set [3] and in [4] were 18.2% and 40.5%, respectively. The inhibition result at Histone deacetylase 1 [10] was “Active”. The figures for the half-life in data set [5] and in [6] were 49.5 min and 24.8 min, respectively. In addition, the inhibition result in data set [9] is “Dose-dependent effect”. In the data set with Mus musculus, the Activity was 40%.

In the case of `O=C(CS)NCCCCCn1ccc2cc(Cl)c(Cl)cc21`, the values for the remaining at 1 h in [3] and in data set [4] were 29.5% and 25.3%, respectively. In addition, the Ratio IC50 in the data set filed under Homo sapiens was determined as 657. The half-life amounted to 35.2 min in data set [5] and 41.3 min in [6]. Further, the inhibition entry in [9] is “Dose-dependent effect”. The IC50 in data set [1] was 11.4 nM; at Histone deacetylase 1 [2] it was 7490 nM.

The values above are taken from ChEMBL document CHEMBL3997851, “Design and Synthesis of Mercaptoacetamides as Potent, Selective, and Brain Permeable Histone Deacetylase 6 Inhibitors” (ACS Med Chem Lett, 2017).
